Results on 24 sequences are retold here after the EternaBench riboswitch data.

The data set deals with MS2 coat protein. Kind of data set: apparent Kd, MS2 coat protein; higher = weaker binding; RNA-MaP array; FMN 200 µM where present. The method in brief:
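Green signal from SNAP-549-labelled MS2 coat protein was normalised to red-channel RNA signal and to the median Fmax of control clusters. The protein was titrated from 0.7 or 1.5 nM, doubling to 3 µM, without and then with constant ligand, over designs transcribed by stalled E. coli RNA polymerase on Illumina sequencing-chip clusters, in 100 mM Tris-HCl pH 7.5, 80 mM KCl, 4 mM MgCl2, BSA, DTT, yeast tRNA and Tween-20. The apparent Kd is the median of filtered per-cluster binding-curve fits.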

Where [1] appears, read: designed as: OFF switch for flavin mononucleotide, no ligand.
Setting [2] is: ligand present: flavin mononucleotide, designed as: OFF switch for flavin mononucleotide.
Where [3] appears, read: designed as: ON switch for flavin mononucleotide, no ligand.
Setting [4] is: ligand present: flavin mononucleotide, designed as: ON switch for flavin mononucleotide.

With “CGUCAGUGAGGAUAUGGUGUCGUUUACAUGAGGAUCACCCAUGUUUCAUGGGACUAGAGACUAGAAGGUACUGACG”, the “apparent Kd” value by setting is: under setting [1], 97.4 nM; under setting [2], 266 nM.
For “UGUCCAUAGCAGAAGGACAUGAGGAUCACCCAUGUAAUCAUACAAAUAAAUGUAGGAUAUGCUAUGGACUAAGAGCGAAAGCUC”, the “apparent Kd” value runs as follows: under setting [1], 6.24 nM; under setting [2], 7.26 nM.
On to “UUGGACGUCGUAGGAUAUGUAGGAUUUUCCUACAUGAGGAUCACCCAUGUUGACAUGGAAGAAGGACAGAAGGACGAUGUCCAU”, for which the “apparent Kd” value stood at 648 nM under setting [3] and 16.3 nM under setting [4].
On the same counts, the results for “UGGUACUAGGGAGGAUAUGGGAAGAAACAUGAGGAUCACCCAUGUUUAAGAAUGCCGAGAGGCAACUAGAAGGCCCUAGUACCU” are 9.75 nM and 4.99 nM.
Regarding “GAUUAACAUGAGGAUCACCCAUGUGAGGAUAUUGACUUGCUCACUUUCCCAUUCGAGUCGAGAAGGCGCAUCUU”, the “apparent Kd” value is, setting by setting: under setting [1], 28.7 nM; under setting [2], 29 nM.
On the same counts, the results for “UUAUGUGUUGUAGGAUAUCAUUAGAUUUGUAAUUUAAUUGUAAUUUAUAUAUGAGAAGGACAUUUACAUGAGGAUCACCCAUGU” are 22.3 nM and 13.4 nM.
As to “CUUCGUAUAGAGGAUAUAGGAUACUUCGGUGUCCUAGAAGGCUGUACAUGAGGAUCACCCAUGUACUUCAGAUC”, the “apparent Kd” value was found to be 12.1 nM under setting [1] and 14.3 nM under setting [2].
For “CGGGCGGGAGGAUAUGCGUGGUUUGUUCUCGUUUGGUGUCUACAUGAGGAUCACCCAUGUAGAAGGCUUGUUUG” the same measures were 13.6 nM and 15.8 nM.
Take “GUCACGAAUGUAGGAUAUCGAGUGGAAUACACUCGAGAAGGACAUGAGGAUCACCCAUGUCAAAUGAAAGAUAAUAAACGUGAC”: the “apparent Kd” value was 14.6 nM under setting [1] and 18.8 nM under setting [2].
With “AUAUCAUACCAAGGAUAUUUAAGAUUUGUGUAGACAUGAGGAUCACCCAUGUGGCGUUAGUCACGGGAGAAGGUGGUAUGAUAU”, the “apparent Kd” value under setting [3] is 978 nM and the “apparent Kd” value under setting [4] was determined as 205 nM.
In the case of “GGUGCGAUGUAGAAGGCAGAUCUGAUUCAGAUCUGAGGAUAUACAUGAGGAUCACCCAUGUUAAGGCACCGCACGAGAGUGCAA”, the “apparent Kd” value stood at 7.4 nM under setting [1] and 13.7 nM under setting [2].
On the same counts, the results for “AAGAUGUGAGGAUAUCACGAGAGCGUCAAACGGACACUCUCUGAGAAGGCACAUGAGGAUCACCCAUGUCCAAA” are 57.2 nM and 295 nM.
On the same counts, the results for “CAAUUUAUAGCAGGAUAUACAAUACAAUGAUUAGUAGAAGGGUUUAAUACAUGAGGAUCACCCAUGUCAUGUGUCAUAAUAACC” are 31.2 nM and 23.5 nM.
On to “UUGGACGUCGUAGGAUAUGUAGGAUAUUCCUACAUGAGGAUCACCCAUGUUGACAUGGAAGCAGGACAGAAGGACGAUGUCCAU”, for which the “apparent Kd” value was determined as 578 nM under setting [3] and 14.3 nM under setting [4].
As to “AAGGUGUAAGGAUAUGCUGCUCGUCACUUGCGUGAUGAGUAGCAGAAGGUACAUGAGGAUCACCCAUGUAAAGA”, the “apparent Kd” value under setting [1] is 32.5 nM and the “apparent Kd” value under setting [2] was found to be 38.2 nM.
For “GGAUGUAAGGAGAAGGGCUACUGGUUGAAACCUGCGGCCUCUGGAACAUGAGGAUCACCCAUGUAGCAGGAUAUCCUUGCGUGA” the same measures were 129 nM and 46.3 nM.
On the same counts, the results for “GGAGAGGACAGAGGAUAUACGUGCUAGAGAUACUAGCAAAAUUUCCUCACAUGAGGAUCACCCAUGUAGAAGGCUGUCCUAUCG” are 16.6 nM and 309 nM.
Regarding “GGCAGCGGACAAGGAUAUAAGACGCAGACCAAAUUAGAAGGUGUCAUCUGGCAAUGCGAAAGCAGACAUGAGGAUCACCCAUGU”, the “apparent Kd” value by setting is: under setting [3], 68.8 nM; under setting [4], 61.7 nM.
On the same counts, the results for “UUGGACGCCGUAGGAUAUGUAGGAUAUUCCUACAUGAGGAUCACCCAUGUUGACAUGGAAGAAGGACAGAAGGACGAUGUCCAU” are 277 nM and 4.78 nM.
On to “GUGCGGUAGGAGAAGGACGGAGGCUUCAUUACAUACAUGAGGAUCACCCAUGUAGGAUAUCCUACCUCACGCGGCCUCCUCCUG”, for which the “apparent Kd” value reads like this: under setting [1], 6.44 nM; under setting [2], 6.79 nM.
For “UAAGUCGGAAGAUAAUAAUGAAUACAUGAGGAUCACCCAUGUAAGGAUAUGCAGUGGAAUACACUGCAGAAGGUACAUACCGAC”, the “apparent Kd” value runs as follows: under setting [1], 16.1 nM; under setting [2], 21.4 nM.
As to “UUGCGCUGUCGAGAGGAUAUGCGGUGUUGGACAUGAGGAUCACCCAUGUUUGCGAUAGCUUUACGGUAGAAGGCUCUUCAGCUGC”, the “apparent Kd” value worked out at 63.9 nM under setting [3] and 35.9 nM under setting [4].
For the sequence “AUUUUAUAAUAGAAGGAGGACUUCAUGAGGAUCACCCAUGUGUUGGUACUUAGGAUAUGUAAUAACAUGAGGAUCACCCAUGUC”, the “apparent Kd” value runs as follows: under setting [3], 55.9 nM; under setting [4], 49.8 nM.
On the same counts, the results for “GAUUGUUUUUAGAAGGUGCCGACGAGAGUCGCAACAUGAGGAUCACCCAUGUGUCGGUGACGACGCAAGGAUAUGGAGGUGGUU” are 174 nM and 79.8 nM.
